From ChEMBL document CHEMBL4138195, “Discovery of novel propargylamine-modified 4-aminoalkyl imidazole substituted pyrimidinylthiourea derivatives as multifunctional agents for the treatment of Alzheimer's disease” (Eur J Med Chem, 2018)

Columns and labels:
[1] = biological target: T1, Amine oxidase [flavin-containing] B (Homo sapiens, UniProt P27338)
T1 sequence (P27338 whole entry): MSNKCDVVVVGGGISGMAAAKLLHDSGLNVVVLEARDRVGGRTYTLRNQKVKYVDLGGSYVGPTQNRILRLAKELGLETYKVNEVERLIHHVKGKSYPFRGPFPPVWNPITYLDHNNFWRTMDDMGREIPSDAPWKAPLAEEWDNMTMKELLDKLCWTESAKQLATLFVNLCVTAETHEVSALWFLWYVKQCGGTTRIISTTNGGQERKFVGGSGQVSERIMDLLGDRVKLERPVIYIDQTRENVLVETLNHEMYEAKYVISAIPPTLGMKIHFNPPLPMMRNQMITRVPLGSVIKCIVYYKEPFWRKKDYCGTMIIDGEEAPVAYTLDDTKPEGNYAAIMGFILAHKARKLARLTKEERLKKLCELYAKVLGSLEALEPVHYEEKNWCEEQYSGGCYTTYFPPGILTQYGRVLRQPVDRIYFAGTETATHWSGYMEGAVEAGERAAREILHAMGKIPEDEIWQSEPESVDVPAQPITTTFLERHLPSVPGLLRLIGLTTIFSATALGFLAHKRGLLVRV

Rattus norvegicus = species: Rattus norvegicus; assay: Selectivity index, ratio of IC50 for BuChE in rat serum to IC50 for AChE in rat cortex homogenate; format: tissue-based
[2] = biological target: Butyrylcholinesterase (Rattus norvegicus) (UniProt Q9JKC1); assay: Inhibition of BuChE in rat serum at 40 uM using butyrylthiocholine iodide as substrate after 20 mins by Ellman's method
Butyrylcholinesterase (Rattus norvegicus), sequence (Q9JKC1 as listed by the source): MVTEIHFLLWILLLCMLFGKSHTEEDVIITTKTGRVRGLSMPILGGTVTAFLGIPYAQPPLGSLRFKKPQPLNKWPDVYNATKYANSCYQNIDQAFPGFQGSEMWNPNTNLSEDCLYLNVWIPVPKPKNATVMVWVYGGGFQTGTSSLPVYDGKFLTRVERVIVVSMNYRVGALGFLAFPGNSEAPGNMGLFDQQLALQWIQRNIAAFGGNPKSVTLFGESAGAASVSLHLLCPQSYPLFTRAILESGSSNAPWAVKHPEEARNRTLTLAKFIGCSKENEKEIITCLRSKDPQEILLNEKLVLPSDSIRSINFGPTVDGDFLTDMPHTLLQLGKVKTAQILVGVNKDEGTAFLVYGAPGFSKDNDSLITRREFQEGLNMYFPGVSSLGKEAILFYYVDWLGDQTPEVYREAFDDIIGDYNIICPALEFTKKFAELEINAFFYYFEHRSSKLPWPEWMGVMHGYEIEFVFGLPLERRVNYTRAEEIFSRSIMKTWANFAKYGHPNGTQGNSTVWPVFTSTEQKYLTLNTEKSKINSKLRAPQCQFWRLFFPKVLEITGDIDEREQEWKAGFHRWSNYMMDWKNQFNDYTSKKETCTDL

Acetylcholinesterase = biological target: T2, Acetylcholinesterase (Rattus norvegicus, UniProt P37136); assay: Inhibition of AChE in rat cortex homogenate using acetylthiocholine iodide as substrate after 20 mins by Ellman's method
T2 sequence (P37136 whole entry): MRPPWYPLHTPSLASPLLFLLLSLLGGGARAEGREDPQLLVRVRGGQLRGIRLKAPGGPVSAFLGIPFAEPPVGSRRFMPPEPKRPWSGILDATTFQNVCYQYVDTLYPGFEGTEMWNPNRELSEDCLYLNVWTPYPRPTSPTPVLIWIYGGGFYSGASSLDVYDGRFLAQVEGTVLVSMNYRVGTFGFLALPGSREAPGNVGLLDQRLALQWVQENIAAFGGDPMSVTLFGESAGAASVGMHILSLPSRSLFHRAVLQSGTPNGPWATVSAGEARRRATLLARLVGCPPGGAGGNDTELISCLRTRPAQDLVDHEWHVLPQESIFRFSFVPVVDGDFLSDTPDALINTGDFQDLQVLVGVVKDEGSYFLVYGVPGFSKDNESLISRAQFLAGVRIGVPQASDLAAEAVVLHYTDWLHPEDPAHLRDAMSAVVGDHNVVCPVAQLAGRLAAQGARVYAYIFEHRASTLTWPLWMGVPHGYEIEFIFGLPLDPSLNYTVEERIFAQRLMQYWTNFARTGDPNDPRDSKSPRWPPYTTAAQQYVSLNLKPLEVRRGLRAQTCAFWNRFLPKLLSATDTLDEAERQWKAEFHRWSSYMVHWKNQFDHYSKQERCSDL

[3] = biological target: T3, Amine oxidase [flavin-containing] A (Homo sapiens, UniProt P21397); assay: Inhibition of recombinant human MAOA using p-tyramine as substrate preincubated for 15 mins followed by substrate addition measured after 15 mins by Amplex red reagent based fluorescence assay
T3 sequence (P21397 whole entry): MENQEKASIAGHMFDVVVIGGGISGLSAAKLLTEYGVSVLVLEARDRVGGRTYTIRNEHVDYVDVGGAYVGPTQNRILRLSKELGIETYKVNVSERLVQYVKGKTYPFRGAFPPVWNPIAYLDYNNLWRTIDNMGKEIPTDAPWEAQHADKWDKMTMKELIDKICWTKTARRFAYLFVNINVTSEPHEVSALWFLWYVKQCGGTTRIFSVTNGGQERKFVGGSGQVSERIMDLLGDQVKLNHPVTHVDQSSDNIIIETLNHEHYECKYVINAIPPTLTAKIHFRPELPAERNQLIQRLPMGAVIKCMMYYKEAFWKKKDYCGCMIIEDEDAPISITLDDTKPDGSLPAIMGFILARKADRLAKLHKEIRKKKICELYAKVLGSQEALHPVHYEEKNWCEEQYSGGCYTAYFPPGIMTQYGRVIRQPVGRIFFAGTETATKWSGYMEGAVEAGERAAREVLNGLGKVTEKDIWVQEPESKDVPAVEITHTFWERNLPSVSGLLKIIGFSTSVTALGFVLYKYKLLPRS

[4] = biological target: T3, Amine oxidase [flavin-containing] A; assay: Inhibition of recombinant human MAOA at 50 uM using p-tyramine as substrate preincubated for 15 mins followed by substrate addition measured after 15 mins by Amplex red reagent based fluorescence assay; settings: 0.25 h
Procedure, shortened: (§1)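 Recombinant human MAO-A (12.5 µg/mL) or MAO-B (75 µg/mL) preincubated 15 min at 37 °C with compound (diluted from 10 mM DMSO stock in 50 mM KH2PO4, pH 7.4). Amplex Red working solution added: 2 mM p-tyramine (MAO-A) or benzylamine (MAO-B), 2 U/mL HRP. After 15 min at 37 °C, fluorescence read (ex 545/em 590), background from enzyme-free wells subtracted.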

[5] = biological target: T1, Amine oxidase [flavin-containing] B; assay: Inhibition of recombinant human MAOB at 50 uM using benzylamine as substrate preincubated for 15 mins followed by substrate addition measured after 15 mins by Amplex red reagent based fluorescence assay; settings: 0.25 h
Butyrylcholinesterase = Butyrylcholinesterase (Rattus norvegicus, UniProt Q9JKC1); assay: Inhibition of BuChE in rat serum using butyrylthiocholine iodide as substrate after 20 mins by Ellman's method
Butyrylcholinesterase, sequence (Q9JKC1 whole entry): as the sequence (Q9JKC1 as listed by the source) above

[6] = Antioxidant activity assessed as trolox equivalent of AAPH radical scavenging activity preincubated for 10 mins followed by AAPH addition measured every 2 mins for 180 mins by ORAC-FL assay; format: functional
Procedure, shortened: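 Compound at 20 µM (diluted from 10 mM DMSO stock in 75 mM phosphate, pH 7.4) with fluorescein (0.117 µM diluted) for 10 min at 37 °C, then AAPH (40 mM solution) added. Fluorescence (ex 485/em 535) read every 2 min for 180 min. […] Triplicate wells, ≥3 runs.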

in vitro = settings: PAMPA
Homo sapiens = species: Homo sapiens; assay: Selectivity index, ratio of IC50 for recombinant human MAOA to IC50 for recombinant human MAOB
Procedure, shortened: as §1

Structure (SMILES) | IC50 [1] | Ratio IC50 (Rattus norvegicus) | inhibition [2] | IC50 (Acetylcholinesterase) | IC50 [3] | inhibition at 50 µM [4] | inhibition at 50 µM [5] | IC50 (Butyrylcholinesterase) | Activity (umolequiv/umol) [6] | Papp at 12 h, 100 ug/ml (in vitro) | Ratio IC50 (Homo sapiens)
C#CCN(CC)CCc1cn(-c2cc(NC(=S)NCC)ncn2)cn1 | > 50 µM | > 30 | 2.44% | 1340 nM | > 50 µM | 13% | 49.4% | > 40 µM |  |  | 
C#CCNCCc1cn(-c2cc(NC(=S)NCC)ncn2)cn1 | > 50 µM | > 175 | 8.73% | 228 nM | > 50 µM | 54.2% | 19.2% | > 40 µM | 1.27 | 3.24 ×10⁻⁶ cm/s | 
C#CCN(CC)Cc1cn(-c2cc(NC(=S)NCC)ncn2)cn1 | > 50 µM | > 83 | 10.5% | 482 nM | > 50 µM | 6.71% | 35.1% | > 40 µM | 1.38 |  | 
C#CCN(Cc1cn(-c2cc(NC(=S)NCC)ncn2)cn1)C(C)=O | > 50 µM | > 78 | 5.15% | 515 nM | > 50 µM | 4.83% | 1.17% | > 40 µM | 1.17 |  | 
C#CCN(CCC)Cc1cn(-c2cc(NC(=S)NCC)ncn2)cn1 | > 50 µM | > 83 | 7.75% | 485 nM | > 50 µM | 1.76% | 24.3% | > 40 µM | 0.448 |  | 
C#CCN(CC#C)Cc1cn(-c2cc(NC(=S)NCC)ncn2)cn1 | > 50 µM | > 56 | 4.97% | 718 nM | > 50 µM | 15.5% | 42.1% | > 40 µM | 0.585 |  | 
C#CCNCc1cn(-c2cc(NC(=S)NCC)ncn2)cn1 | 5.24 µM | > 113 | 15.2% | 354 nM | 4.33 µM |  |  | > 40 µM | 1.18 | 2.78 ×10⁻⁶ cm/s | 0.826
C#CCNCCCc1cn(-c2cc(NC(=S)NCC)ncn2)cn1 | > 50 µM | > 105 | 12.7% | 381 nM | > 50 µM | 31.4% | 36.6% | > 40 µM | 0.186 | 3.26 ×10⁻⁶ cm/s | 
C#CCN(CC#N)CCc1cn(-c2cc(NC(=S)NCC)ncn2)cn1 | > 50 µM | > 67 | 3.02% | 597 nM | > 50 µM | 13.9% | 24.9% | > 40 µM | 0.556 |  | 
